Test results as given in ChEMBL document CHEMBL1122917, “Vinblastin-23-oyl amino acid derivatives: chemistry, physicochemical data, toxicity, and antitumor activities against P388 and L1210 leukemias” (J Med Chem, 1985).

What was measured:
Format in all cases: functional
Mus musculus [1] = assay: Percent increase in life span at dose 58 mg/kg/day in 10 mice implanted with P388 leukemia cell line
Mus musculus [2] = assay: Percent increase in life span of DBA2 mice after inoculation with L1210 leukemia intravenously at a dose of 55 mg/kg per day; details: route intravenous
Summary of the method: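 Female DBA2 mice inoculated iv on day 0 with 10^4 L1210 cells; drugs given iv as sulfate salts in physiological saline, mostly once on day 1. %ILS from all deaths and survivors as (T/C × 100) − 100; survivors scored on days 30 and 60.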

Mus musculus [3] = assay: Percent increase in life span at dose 55 mg/kg/day in 7 mice implanted with P388 leukemia cell line for 1,8,15 schedule day
Mus musculus [4] = assay: Number of survivors on 60th day at dose 56 mg/kg/day in 10 mice implanted with P388 leukemia cell line; 2/10
Mus musculus [5] = assay: Number of survivors on 60th day at dose 60 mg/kg/day in 10 mice implanted with P388 leukemia cell line 1,5,9 scheduled days; 3/10
Mus musculus [6] = assay: Percent increase in life span at dose 70 mg/kg/day in 10 mice implanted with P388 leukemia cell line
Summary of the method: (§1)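 Female DBA2 mice inoculated iv on day 0 with 10^4 P388 cells; single iv treatment on day 1 with drug as sulfate salt in physiological saline. Survival followed; %ILS from all deaths and survivors as (T/C × 100) − 100, maximal MST 30 days; survivors counted on days 30 and 60. Most experiments confirmed three times.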

Mus musculus [7] = assay: Number of survivors of DBA2 mice on 30th day after inoculation with L1210 leukemia cell line intravenously at a dose of 45 mg/kg/day; 0/10; details: route intravenous
Mus musculus [8] = assay: Number of survivors on 60th day at dose 50 mg/kg/day in 10 mice implanted with P388 leukemia cell line; 5/10
Mus musculus [9] = assay: Percent increase in life span at dose 40 mg/kg/day in 10 mice implanted with P388 leukemia cell line; summary of the method: as §1
Mus musculus [10] = assay: Percent increase in life span at dose 55 mg/kg/day in 10 mice implanted with P388 leukemia cell line for 1st schedule day
Mus musculus [11] = assay: Percent increase in life span at dose 65 mg/kg/day in 10 mice implanted with P388 leukemia cell line for 1st schedule day
Mus musculus [12] = assay: Number of survivors on 30th day at dose 40 mg/kg/day in 10 mice implanted with P388 leukemia cell line; 5/10
Mus musculus [13] = assay: Number of survivors on 60th day at dose 65 mg/kg/day in 10 mice implanted with P388 leukemia cell line for 1st scheduled day; 1/10
Mus musculus [14] = assay: Percent increase in life span at dose 55 mg/kg/day in 10 mice implanted with P388 leukemia cell line for 1,5,9 schedule days
Mus musculus [15] = assay: Number of survivors on 30th day at dose 70 mg/kg/day in 10 mice implanted with P388 leukemia cell line; 5/11
Mus musculus [16] = assay: Number of survivors on 60th day at dose 6 mg/kg/day in 9 mice implanted with P388 leukemia cell line; 0/10
Mus musculus [17] = assay: Percent increase in life span at dose 10 mg/kg/day in 7 mice implanted with P388 leukemia cell line for 1,8,15 schedule days
Mus musculus [18] = assay: Number of survivors on 60th day at dose 8 mg/kg/day in 7 mice implanted with P388 leukemia cell line for 1,8.15 scheduled days from Exp-2; 0/10
Mus musculus [19] = assay: Number of survivors on 60th day at dose 4 mg/kg/day in 10 mice implanted with P388 leukemia cell line; 0/9
Mus musculus [20] = assay: Number of survivors of DBA2 mice on 60th day after inoculation with L1210 leukemia cell line intraperitoneally at a dose of 4 mg/kg/day; 0/10; details: route intraperitoneal
Mus musculus [21] = assay: Number of survivors of DBA2 mice on 60th day after inoculation with L1210 leukemia cell line intraperitoneally at a dose of 0.33 mg/kg/day; 0/10; details: route intraperitoneal
Mus musculus [22] = assay: Number of survivors of DBA2 mice on 30th day after inoculation with L1210 leukemia cell line intraperitoneally at a dose of 6 mg/kg/day; 0/10; details: route intraperitoneal
Mus musculus [23] = assay: Number of survivors on 30th day at dose 5 mg/kg/day in 10 mice implanted with P388 leukemia cell line; 0 /10
Mus musculus [24] = assay: Number of survivors on 30th day at dose 6 mg/kg/day in 10 mice implanted with P388 leukemia cell line; 0 /10
Mus musculus [25] = assay: Percent increase in life span at dose 0.5 mg/kg/day in 10 mice implanted with P388 leukemia cell line
Mus musculus [26] = assay: Percent increase in life span at dose 1.5 mg/kg/day in 10 mice implanted with P388 leukemia cell line
Mus musculus [27] = assay: Number of survivors of DBA2 mice on 60th day after inoculation with L1210 leukemia cell line intravenously at a dose of 0.5 mg/kg/day; 0/10; details: route intravenous
Mus musculus [28] = assay: Percent increase in life span of DBA2 mice after inoculation with L1210 leukemia intravenously at a dose of 5.5 mg/kg per day; details: route intravenous
Mus musculus [29] = assay: Number of survivors of DBA2 mice on 60th day after inoculation with L1210 leukemia cell line intraperitoneally at a dose of 1 mg/kg/day; 0/10; details: route intraperitoneal
Mus musculus [30] = assay: Number of survivors of DBA2 mice on 30th day after inoculation with L1210 leukemia cell line intravenously at a dose of 0.5 mg/kg/day; 0/10; details: route intravenous
Mus musculus [31] = assay: Number of survivors of DBA2 mice on 30th day after inoculation with L1210 leukemia cell line intravenously at a dose of 2.5 mg/kg/day; 0/10; details: route intravenous
Mus musculus [32] = assay: Number of survivors on 60th day at dose 1 mg/kg/day in 10 mice implanted with P388 leukemia cell line; 0/10
Mus musculus [33] = assay: Number of survivors on 60th day at dose 1.5 mg/kg/day in 10 mice implanted with P388 leukemia cell line; 0/10
Mus musculus [34] = assay: Number of survivors on 30th day at dose 1.5 mg/kg/day in 10 mice implanted with P388 leukemia cell line; 0/10
Mus musculus [35] = assay: Number of survivors of DBA2 mice on 30th day after inoculation with L1210 leukemia cell line intravenously at a dose of 3.5 mg/kg/day; 0/10; details: route intravenous
Mus musculus [36] = assay: Number of survivors of DBA2 mice on 60th day after inoculation with L1210 leukemia cell line intravenously at a dose of 3.5 mg/kg/day; 0/10; details: route intravenous
Mus musculus [37] = assay: Number of survivors of DBA2 mice on 60th day after inoculation with L1210 leukemia cell line intravenously at a dose of 5.5 mg/kg/day; 0/10; details: route intravenous
Mus musculus [38] = assay: Percent increase in life span at dose 2.5 mg/kg/day in 10 mice implanted with P388 leukemia cell line for 1st scheduled day
Mus musculus [39] = assay: Percent increase in life span at dose 3 mg/kg/day in 10 mice implanted with P388 leukemia cell line; 0/10
Mus musculus [40] = assay: Number of survivors on 30th day at dose 6 mg/kg/day in 10 mice implanted with P388 leukemia cell line; 0/10

CCOC(=O)[C@H](Cc1c[nH]c2ccccc12)NC(=O)[C@@]1(O)[C@H](O)[C@]2(CC)C=CCN3CC[C@@]4(c5cc([C@@]6(C(=O)OC)C[C@H]7C[N@](CCc8c6[nH]c6ccccc86)C[C@](O)(CC)C7)c(OC)cc5N(C)[C@@]14C)[C@@H]32
ILS at 58 mg/kg/day (Mus musculus [1]): 122%
ILS at 55 mg/kg/day (Mus musculus [2]): 55.3%
ILS at 55 mg/kg/day (Mus musculus [3]): 53%
Survivors (Mus musculus [4]): 2
Survivors (Mus musculus [5]): 3
ILS at 70 mg/kg/day (Mus musculus [6]): 160%
Survivors (Mus musculus [7]): 0
Survivors (Mus musculus [8]): 5
ILS at 40 mg/kg/day (Mus musculus [9]): 58.8%
ILS at 55 mg/kg/day (Mus musculus [10]): > 261%
ILS at 65 mg/kg/day (Mus musculus [11]): 82%
Survivors (Mus musculus [12]): 5
Survivors (Mus musculus [13]): 1
ILS at 55 mg/kg/day (Mus musculus [14]): > 426%
Survivors (Mus musculus [15]): 5

CCOC(=O)[C@@H](NC(=O)[C@@]1(O)[C@H](O)[C@]2(CC)C=CCN3CC[C@@]4(c5cc([C@@]6(C(=O)OC)C[C@H]7C[N@](CCc8c6[nH]c6ccccc86)C[C@](O)(CC)C7)c(OC)cc5N(C)[C@@]14C)[C@@H]32)[C@@H](C)CC
Survivors (Mus musculus [16]): 0
ILS at 10 mg/kg/day (Mus musculus [17]): 41%
Survivors (Mus musculus [18]): 0
Survivors (Mus musculus [19]): 0

CC[C@]1(O)C[C@@H]2CN(CCc3c([nH]c4ccccc34)[C@@](C(=O)OC)(c3cc4c(cc3OC)N(C)[C@H]3[C@@](O)(C(=O)OC)[C@H](OC(C)=O)[C@]5(CC)C=CCN6CC[C@]43[C@@H]65)C2)C1 [VINBLASTINE]
Survivors (Mus musculus [20]): 0
Survivors (Mus musculus [21]): 0
Survivors (Mus musculus [22]): 0
Survivors (Mus musculus [23]): 0
Survivors (Mus musculus [24]): 0

CC[C@]1(O)C[C@H]2CN(CCc3c([nH]c4ccccc34)[C@@](C(=O)OC)(c3cc4c(cc3OC)N(C=O)[C@H]3[C@@](O)(C(=O)OC)[C@H](OC(C)=O)[C@]5(CC)C=CCN6CC[C@]43[C@@H]65)C2)C1 [VINCRISTINE]
ILS at 0.5 mg/kg/day (Mus musculus [25]): 4%
ILS at 1.5 mg/kg/day (Mus musculus [26]): 20.8%
Survivors (Mus musculus [27]): 0
ILS at 5.5 mg/kg/day (Mus musculus [28]): 26.6%
Survivors (Mus musculus [29]): 0
Survivors (Mus musculus [30]): 0
Survivors (Mus musculus [31]): 0
Survivors (Mus musculus [32]): 0
Survivors (Mus musculus [33]): 0
Survivors (Mus musculus [34]): 0
Survivors (Mus musculus [35]): 0
Survivors (Mus musculus [36]): 0
Survivors (Mus musculus [37]): 0

CC[C@]1(O)C[C@@H]2CN(CCc3c([nH]c4ccccc34)[C@@](C(=O)OC)(c3cc4c(cc3OC)N(C)[C@H]3[C@@](O)(C(N)=O)[C@H](O)[C@]5(CC)C=CCN6CC[C@]43[C@@H]65)C2)C1 [VINDESINE]
ILS at 2.5 mg/kg/day (Mus musculus [38]): 32%
ILS at 3 mg/kg/day (Mus musculus [39]): 49.2%
Survivors (Mus musculus [40]): 0
